Screening data: PubChem BioAssay, several laboratories
CTSL1 counter: cathepsin L1 inhibition, PFM18AAP counter-screen; AID 1906; inhibition, % at 5.96 µM; 300,000 compounds, 0.49% hits; recombinant F. hepatica cathepsin L1, Z-Leu-Arg-MCA fluorescence;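 active means inhibition above the mean of all tested compounds plus 3 SD, set per screening campaign, cut at about 17% in these data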
pCIP destab: compounds decreasing mouse p/CIP protein stability. F442A p/CIP-EGFP cells, EGFP fluorescence, 16 h. Q05BA5. 290,000 compounds, 0.01% hits. decrease of EGFP signal, % at 10 µM;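 active means EGFP signal decrease of at least 30% at 10 µM or well 3 SD below plate mean, unless failing retest; inactive means the rest, including hits failing retest or dose response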
Lipid droplet: hepatic lipid droplet formation modulation; AML12 mouse hepatocytes, oleate lipid droplets, BODIPY imaging; inhibition, % at 6.5 µM; 240,000 compounds, 0.4% hits; AID 1656;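 active means lipid droplet intensity inhibited by at least 50%, with more than 500 cells counted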
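Material – mouse AML12 hepatocyte cell line, fixed after treatment · Compound dosing – one dose, 6.5 µM compound · Times – compound with oleate, overnight · Measured by – Image-based BODIPY and DAPI two-channel analysis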
Arr AP2 block: blocks beta-arrestin peptide binding to AP2 adaptin | FITC-arrestin peptide / GST-AP2 beads, flow cytometry; AP2 beta2 appendage carries R879A mutation | inhibition, % at 10 µM | 340,000 compounds, 0.31% hits;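 active means inhibition above a set limit, near 3 SD of compounds lacking own fluorescence, cut at about 54% in these data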
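System: GST-tagged AP2 beta2-adaptin appendage (R879A) on 4 µm glutathione beads / Reagent: FITC-arrestin peptide, 50 nM / Detection: HyperCyt-sampled flow cytometry, FL1 channel, ex 488/em 535 nm / Timing: 12 min plus 1 h, RT / Buffer or medium: PBS plus Tween 20 (0.05%) and BSA (0.1%)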
Each line names hits and unclear results; the compound was inactive in the other large screens. Sampled rows, rich in hits. Any-hit rate of the full collection: about 1%.

CC(C)c1ccc(S(=O)(=O)/N=C2/C=C(Sc3ncn[nH]3)C(=O)c3ccccc32)cc1	CTSL1 counter 101
COc1cc2c(cc1OC)C(c1cc(Br)ccc1F)N(C(=O)CCl)CC2 (stereo not drawn)	CTSL1 counter 89
COc1ccc(NC(=O)Cn2c(=O)sc3ccccc32)c(OC)c1	CTSL1 counter 21 (no result: Lipid droplet)
COC(=O)c1c(NC(=O)CCl)sc(C(=O)N2CCOCC2)c1C	CTSL1 counter 35
COc1ccc(-n2cc(CN(C)C3CCOCC3)c(-c3cccc(F)c3)n2)cc1	none
O=C(COC(=O)c1ccc[nH]c1=O)NCCc1ccc(Cl)cc1Cl	CTSL1 counter 18
C/C(=N/OCO/N=C(\C)c1ccccc1F)c1ccccc1F	none
N/C(=N/OC(=O)c1cccc([N+](=O)[O-])c1)c1cccc([N+](=O)[O-])c1	none
CCC(c1nnnn1C(C)(C)C)N(Cc1cccs1)Cc1cc2cc(C)c(C)cc2n2nnnc12 (stereo not drawn)	CTSL1 counter 19 (no result: pCIP destab, Lipid droplet, Arr AP2 block)
Cn1cnc2ccc([N+](=O)[O-])cc2c1=O	none
C=CCn1c(=O)c2ccccc2n2c(SCc3nc4ccccc4s3)nnc12	none
CC(=O)Nc1ccc(C(=O)OCc2ccccc2Br)cc1	none
CC(C)C[C@H](NC(=O)N1CC(=O)Nc2ccccc21)C(=O)N[C@@H](Cc1c[nH]c2ccccc12)C(=O)O	CTSL1 counter 22 (no result: Lipid droplet)
NNC(=O)c1ccc(CN2C(=O)c3cccc4cccc2c34)cc1	none
c1ccc(CCOn2ccnc2)cc1	none
COc1ccc(C(=O)NC(=S)Nc2ccccc2N2CCOCC2)cc1Br	none
CCOC(=O)c1c(CN(C)C)n(C)c2c(O)c(N=NC(N)=O)c3ccc(Br)cc3c12	CTSL1 counter 20
COc1ccc(C(=O)c2no[n+]([O-])c2C(=O)c2ccc(OC)cc2)cc1	CTSL1 counter 18 (no result: Lipid droplet)
COc1ccc(OCC(=O)c2c[nH]c3ccccc23)cc1	none
Cc1nonc1NC(=O)CSc1nc2ccccc2[nH]1	CTSL1 counter 17 (no result: Arr AP2 block)
CCOc1ccccc1NC(=O)c1ccc2c(c1)C(=O)N(C(C)(C)C)C2=O	none
CNc1oc(Cc2ccccc2)nc1S(=O)(=O)c1ccccc1	CTSL1 counter 22
O=C(CCl)Nc1cccc(S(=O)(=O)N2CCCCCC2)c1	CTSL1 counter 78
O=C(CCl)Nc1cc2[nH]c(=O)[nH]c2cc1Br	CTSL1 counter 25
CCN(CC)CCNC(=O)COc1ccc(Cl)cc1Cl	none (no result: Lipid droplet)
N#CC1=C(N)C(C#N)(C#N)C2(C(=O)Nc3ccccc32)C2CCCC=C12 (stereo not drawn)	CTSL1 counter 20 (no result: Lipid droplet)
COc1ccc(-c2cc(CNC(=O)CCl)on2)cc1	CTSL1 counter 22 (no result: Lipid droplet)
O=C(NCc1ccco1)/C(=C\C=C\c1ccccc1)NC(=O)c1ccco1	CTSL1 counter 17
CC(C)N=C1NN=C(c2ccc(F)cc2)CS1	CTSL1 counter 17
CC(=O)N1CCc2cc(S(=O)(=O)CCC(=O)NCc3ccc4c(c3)OCO4)ccc21	CTSL1 counter 18 (no result: Lipid droplet)
CCCCOc1ccc(S(=O)(=O)N2CCN(c3ccc(N4CCN(CC)CC4)nn3)CC2)cc1	CTSL1 counter 18 (no result: pCIP destab, Lipid droplet)
Cc1ccc(/C=C/C(=O)OC(C)C(=O)Nc2ccc(Cl)cn2)o1 (stereo not drawn)	CTSL1 counter 28
CNC(=O)COC(=O)c1ccc([N+](=O)[O-])cc1Cl	CTSL1 counter 18
CCOc1ccccc1NC(=O)c1cccc(NC(=O)C(C)C)c1	none
COc1cc(Oc2ccccc2)nc(N)n1	CTSL1 counter 30 (no result: pCIP destab, Lipid droplet)
O=C(NNC(=O)c1ccc(Oc2ccc(C3SCCS3)cc2)o1)c1ccc(Cl)cc1	none
CCOc1ccc(N2C(=O)C(Cl)=C(Nc3ccccc3O)C2=O)cc1	CTSL1 counter 17
CCONc1ncnc2nonc12	none
N#Cc1nc(N2CCOCC2)nc(N2CCOCC2)n1	CTSL1 counter 48 (no result: Lipid droplet)
Cc1cc(C)c2nc(C(F)(F)F)nc(N3CC(C)OC(C)C3)c2c1 (stereo not drawn)	none
Cc1ccc2nc(N(CCN(C)C)C(=O)c3cc(Cl)sc3Cl)sc2c1	none
CNC1(C(N)=O)CCNCC1	pCIP destab 39
O=C(COC(=O)c1ccccc1)Nc1ncc([N+](=O)[O-])s1	none (no result: CTSL1 counter, pCIP destab, Lipid droplet)
Cn1nc(C(F)(F)F)c(-c2ccc(Br)cc2)c1NC(=O)c1ccco1	CTSL1 counter 29
O=C1CC(N2CCC(c3nc4ccccc4s3)CC2)C(=O)N1Cc1ccccc1 (stereo not drawn)	none
COc1ccc(C(=O)COC(=O)/C=C/c2ccco2)cc1F	none (no result: CTSL1 counter, pCIP destab, Lipid droplet)
Cc1ccc(OCC(=O)NC(=S)Nc2cccc(NC(=O)c3ccc(Cl)cc3Cl)c2)cc1	none
CCC(CNc1cc(OC)cc2cccnc12)NC1CCCCC1 (stereo not drawn)	CTSL1 counter 86
CSc1ccccc1C(=O)Nc1cc(C)cc(C)c1	none (no result: Lipid droplet)
Cc1cc(F)ccc1S(=O)(=O)N1CCCOC1CNC(=O)C(=O)NCCCN1CCOCC1 (stereo not drawn)	none
O=C(NCc1ccco1)/C(=C/c1ccco1)NC(=O)c1ccc(Br)o1	CTSL1 counter 17
CC(C)C(NS(=O)(=O)c1cccs1)C(=O)NCCN1CCN(c2ccccc2)CC1 (stereo not drawn)	CTSL1 counter 48 (no result: Lipid droplet)
COc1ccc(C(=O)/C=C/c2ccc(OC)cc2OC)c(O)c1	none
C/C(=N\Nc1ccc(C)c(Cl)c1)c1ccncc1	CTSL1 counter 19
CCOC1=NC(=C(c2ccccc2)c2ccccc2)OC1=O	none (no result: CTSL1 counter, pCIP destab, Lipid droplet)
Cc1cc(C)cc(NC(=O)C2C3C=CC4(O3)C2C(=O)N(CCN2CCCCC2)C4C(=O)NC2CCCCC2)c1 (stereo not drawn)	CTSL1 counter 19
COC(=O)c1c(NC(=O)c2ccc([N+](=O)[O-])o2)sc2c1CCN(C(C)C)C2	CTSL1 counter 26
C=CCn1c(SCC(=O)NCc2ccc3c(c2)OCO3)nnc1C1COc2ccccc2O1 (stereo not drawn)	none (no result: Lipid droplet)
NC(=S)N/N=C\c1ccccc1OCc1ccccc1	none
NC(=O)N/N=C1\CCS(=O)(=O)c2ccc(F)cc21	none
